Measurements from ChEMBL document CHEMBL1772959, “Comosusols A-D and comosone A: cytotoxic compounds from the brown alga Sporochnus comosus” (J Nat Prod, 2011).

What was measured:
SF-268 = assay: Growth inhibition of human SF268 cells after 48 hrs by sulforhodamine B assay; format: functional; details: SF-268, 48 h
Method in brief: (§1)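 Grown in RPMI 1640 with L-glutamine plus 5% fetal bovine serum at 37 C, 5% CO2. Seeded at 5000 cells/well and allowed to attach 24 h. Pure compounds were added from DMSO as serial dilutions in medium over 66.7-0.01 μg/mL final. Cells were TCA-fixed and SRB-stained at 0 and 48 h, with absorbance read at 490 nm. GI50 was taken against vehicle-only and time-0 readings.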

MCF7 = assay: Growth inhibition of human MCF7 cells after 48 hrs by sulforhodamine B assay; format: functional; details: MCF7, 48 h; method in brief: as §1
NCI-H460 = assay: Growth inhibition of human H460 cells after 48 hrs by sulforhodamine B assay; format: functional; details: NCI-H460, 48 h; method in brief: as §1
HT-29 = assay: Growth inhibition of human HT-29 cells after 48 hrs by sulforhodamine B assay; format: functional; details: HT-29, 48 h
Method in brief: (§2)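 Cultured in MEM with Earle's salts, L-glutamine, nonessential amino acids and sodium pyruvate at 37 C, 5% CO2. Plated at 5000 cells/well with 24 h attachment. Pure compounds were given as serial dilutions from DMSO in medium over 66.7-0.01 μg/mL final. SRB protein staining after TCA fixation at 0 and 48 h, read at 490 nm. GI50 came from comparison with vehicle-only and time-0 values.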

[1] = Growth inhibition of chinese hamster CHOK1 cells after 48 hrs by sulforhodamine B assay; format: cell-based, Cricetulus griseus; details: CHO-K1 cells; method in brief: as §2

| Structure (SMILES) | GI50 (MCF7) | GI50 (NCI-H460) | GI50 (HT-29) | GI50 (SF-268) | GI50 at 48 h [1] |
| --- | --- | --- | --- | --- | --- |
| CC(=O)O[C@H]1CC(C)(C)C(=C=C/C(C)=C/C=C/C(C)=C/C=C/C=C(C)/C=C/C=C(\C)C(=O)C[C@@]23O[C@]2(C)C[C@@H](O)CC3(C)C)[C@](C)(O)C1 | 8 µM | 14 µM | 17 µM | 12 µM | 12 µM |
| C=CC(C)(C)c1cc(O)c(/C=C\C(C)(C)O)cc1O [COMOSUSOL B] | 6 µM | 6 µM | 6 µM | 5 µM | 6 µM |
| C=CC(C)(C)c1cc(O)c(C(O)C(O)C(C)(C)O)cc1O (stereo not given) [COMOSUSOL D] | 46 µM | 54 µM | 51 µM | 59 µM | 63 µM |
| OC[C@@H](O)[C@H](O)[C@H](O)[C@@H](O)CO [GALACTITOL] | > 220 µM | > 220 µM | > 220 µM | > 220 µM | > 220 µM |

Now from value to compound, other results behind:

| GI50 (MCF7) | GI50 (NCI-H460) | GI50 (HT-29) | Structure (SMILES) | GI50 (SF-268) | GI50 at 48 h [1] |
| --- | --- | --- | --- | --- | --- |
| 27 µM | 37 µM | 57 µM | C=CC(C)(C)c1ccc(O)c(CC=C(C)C)c1 | 39 µM | 29 µM |
| 26 µM | 41 µM | 37 µM | C=CC(C)(C)C1=CC(=O)C(CC=C(C)C)=CC1=O | 17 µM | 17 µM |
| 14 µM | 19 µM | 19 µM | CC(C)=CCC1(CC=C(C)C)C[C@@H](O)C=CC1=O [COMOSONE A] | 13 µM | 17 µM |
| 52 µM | 55 µM | 53 µM | CC(C)=CCc1cc(O)cc(/C=C\C(C)(C)O)c1O [COMOSUSOL A] | 55 µM | 57 µM |
| 25 µM | 29 µM | 43 µM | C=CC(C)(C)c1cc(O)c(CC=C(C)C)cc1O [COMOSUSOL C] | 35 µM | 27 µM |
